Measurements taken from ChEMBL document CHEMBL5058577, “EUbOPEN Chemogenomics Library 2 (Multiplex)” (2022).

Test system: U2OS
Test: Multiplex assay against U2OS
Assay type: toxicity, cell-based
Settings: human
Procedure, shortened: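 Compound was added to live cells that had been stained at seeding with Hoechst33342, BioTracker Green Microtubule Cytoskeleton Dye, MitoTracker Red and Annexin V Alexa Fluor 680, and imaging followed on a CQ1 microscope at 37°C and 5% CO2. CellPathfinder machine-learning gating divided cells into Hoechst high-intensity objects or normal cells, normal cells into healthy, pyknosed or fragmented nuclei, and pyknosed cells into mitotic or apoptotic. Tubulin, mitochondrial-mass and membrane-permeability phenotypes are per cents of healthy-nucleus cells.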

[1] = 12 h, 1 µM, compound concentration 1 uM, replicate 1
[2] = 12 h, 1 µM, compound concentration 1 uM, replicate 2
[3] = 12 h, 10 µM, compound concentration 10 uM, replicate 1
[4] = 12 h, 10 µM, compound concentration 10 uM, replicate 2
[5] = 24 h, 1 µM, compound concentration 1 uM, replicate 1
[6] = 24 h, 1 µM, compound concentration 1 uM, replicate 2
[7] = 24 h, 10 µM, compound concentration 10 uM, replicate 1
[8] = 24 h, 10 µM, compound concentration 10 uM, replicate 2
[9] = 48 h, 1 µM, compound concentration 1 uM, replicate 1
[10] = 48 h, 1 µM, compound concentration 1 uM, replicate 2
[11] = 48 h, 10 µM, compound concentration 10 uM, replicate 1
[12] = 48 h, 10 µM, compound concentration 10 uM, replicate 2

Structure (SMILES): CCCCC1=NC2(CCCC2)C(=O)N1Cc1ccc(-c2ccccc2-c2nnn[nH]2)cc1 [IRBESARTAN]
- Population Apoptotic (%) [1]: 83%
- Population Fragmented Nuclei (%) [1]: 25%
- Population Healthy Nuclei (%) [1]: 66%
- Population Hoechst High Intensity Objects (%) [1]: 2%
- Population Membrane Permeable-Phenotype (%) [1]: 5%
- Population Mitochondria Different-Phenotype (%) [1]: 1%
- Population Mitotic Cells (%) [1]: 16%
- Population Normal (%) [1]: 97%
- Population Pyknosed Nuclei (%) [1]: 7%
- Population Tubulin-Different-Phenotype (%) [1]: 1%
- Total Cell Count [1]: 233
- Population Apoptotic (%) [2]: 77%
- Population Fragmented Nuclei (%) [2]: 9%
- Population Healthy Nuclei (%) [2]: 82%
- Population Hoechst High Intensity Objects (%) [2]: 0%
- Population Membrane Permeable-Phenotype (%) [2]: 11%
- Population Mitotic Cells (%) [2]: 22%
- Population Normal (%) [2]: 99%
- Population Tubulin-Different-Phenotype (%) [2]: 8%
- Total Cell Count [2]: 124
- Population Apoptotic (%) [3]: 91%
- Population Fragmented Nuclei (%) [3]: 22%
- Population Healthy Nuclei (%) [3]: 68%
- Population Hoechst High Intensity Objects (%) [3]: 2%
- Population Membrane Permeable-Phenotype (%) [3]: 4%
- Population Mitochondria Different-Phenotype (%) [3]: 3%
- Population Mitotic Cells (%) [3]: 8%
- Population Normal (%) [3]: 97%
- Population Pyknosed Nuclei (%) [3]: 9%
- Population Tubulin-Different-Phenotype (%) [3]: 2%
- Total Cell Count [3]: 254
- Population Apoptotic (%) [4]: 100%
- Population Fragmented Nuclei (%) [4]: 18%
- Population Healthy Nuclei (%) [4]: 74%
- Population Hoechst High Intensity Objects (%) [4]: 0%
- Population Membrane Permeable-Phenotype (%) [4]: 8%
- Population Mitochondria Different-Phenotype (%) [4]: 6%
- Population Mitotic Cells (%) [4]: 0%
- Population Normal (%) [4]: 100%
- Population Pyknosed Nuclei (%) [4]: 8%
- Population Tubulin-Different-Phenotype (%) [4]: 8%
- Total Cell Count [4]: 100
- Population Apoptotic (%) [5]: 70%
- Population Fragmented Nuclei (%) [5]: 23%
- Population Healthy Nuclei (%) [5]: 69%
- Population Hoechst High Intensity Objects (%) [5]: 3%
- Population Membrane Permeable-Phenotype (%) [5]: 6%
- Population Mitochondria Different-Phenotype (%) [5]: 3%
- Population Mitotic Cells (%) [5]: 29%
- Population Normal (%) [5]: 96%
- Population Pyknosed Nuclei (%) [5]: 7%
- Population Tubulin-Different-Phenotype (%) [5]: 3%
- Total Cell Count [5]: 241
- Population Apoptotic (%) [6]: 66%
- Population Fragmented Nuclei (%) [6]: 12%
- Population Healthy Nuclei (%) [6]: 76%
- Population Hoechst High Intensity Objects (%) [6]: 2%
- Population Membrane Permeable-Phenotype (%) [6]: 9%
- Population Mitochondria Different-Phenotype (%) [6]: 2%
- Population Mitotic Cells (%) [6]: 33%
- Population Normal (%) [6]: 97%
- Population Pyknosed Nuclei (%) [6]: 10%
- Population Tubulin-Different-Phenotype (%) [6]: 4%
- Total Cell Count [6]: 142
- Population Apoptotic (%) [7]: 96%
- Population Fragmented Nuclei (%) [7]: 18%
- Population Healthy Nuclei (%) [7]: 73%
- Population Hoechst High Intensity Objects (%) [7]: 2%
- Population Membrane Permeable-Phenotype (%) [7]: 6%
- Population Mitochondria Different-Phenotype (%) [7]: 3%
- Population Mitotic Cells (%) [7]: 4%
- Population Normal (%) [7]: 97%
- Population Pyknosed Nuclei (%) [7]: 8%
- Population Tubulin-Different-Phenotype (%) [7]: 4%
- Total Cell Count [7]: 301
- Population Apoptotic (%) [8]: 91%
- Population Healthy Nuclei (%) [8]: 72%
- Population Hoechst High Intensity Objects (%) [8]: 0%
- Population Membrane Permeable-Phenotype (%) [8]: 7%
- Population Mitotic Cells (%) [8]: 8%
- Population Normal (%) [8]: 99%
- Population Tubulin-Different-Phenotype (%) [8]: 3%
- Total Cell Count [8]: 135
- Population Apoptotic (%) [9]: 97%
- Population Fragmented Nuclei (%) [9]: 18%
- Population Healthy Nuclei (%) [9]: 71%
- Population Hoechst High Intensity Objects (%) [9]: 2%
- Population Membrane Permeable-Phenotype (%) [9]: 5%
- Population Mitochondria Different-Phenotype (%) [9]: 2%
- Population Mitotic Cells (%) [9]: 2%
- Population Normal (%) [9]: 97%
- Population Pyknosed Nuclei (%) [9]: 10%
- Population Tubulin-Different-Phenotype (%) [9]: 2%
- Total Cell Count [9]: 357
- Population Apoptotic (%) [10]: 94%
- Population Fragmented Nuclei (%) [10]: 14%
- Population Healthy Nuclei (%) [10]: 76%
- Population Hoechst High Intensity Objects (%) [10]: 4%
- Population Membrane Permeable-Phenotype (%) [10]: 6%
- Population Mitochondria Different-Phenotype (%) [10]: 1%
- Population Mitotic Cells (%) [10]: 5%
- Population Normal (%) [10]: 95%
- Population Pyknosed Nuclei (%) [10]: 9%
- Total Cell Count [10]: 198
- Population Apoptotic (%) [11]: 89%
- Population Fragmented Nuclei (%) [11]: 14%
- Population Healthy Nuclei (%) [11]: 75%
- Population Hoechst High Intensity Objects (%) [11]: 3%
- Population Membrane Permeable-Phenotype (%) [11]: 7%
- Population Mitochondria Different-Phenotype (%) [11]: 3%
- Population Mitotic Cells (%) [11]: 10%
- Population Normal (%) [11]: 96%
- Population Pyknosed Nuclei (%) [11]: 9%
- Population Tubulin-Different-Phenotype (%) [11]: 3%
- Total Cell Count [11]: 419
- Population Apoptotic (%) [12]: 94%
- Population Fragmented Nuclei (%) [12]: 16%
- Population Healthy Nuclei (%) [12]: 72%
- Population Hoechst High Intensity Objects (%) [12]: 4%
- Population Membrane Permeable-Phenotype (%) [12]: 9%
- Population Mitochondria Different-Phenotype (%) [12]: 7%
- Population Mitotic Cells (%) [12]: 5%
- Population Normal (%) [12]: 95%
- Population Pyknosed Nuclei (%) [12]: 10%
- Population Tubulin-Different-Phenotype (%) [12]: 7%
- Total Cell Count [12]: 175
